# Source: article PMC2650391 (Molecular cell, 2009)
# Where no end group is shown, it is not given here.
# What was measured:
# [1] = tested on: H3K4me peptides / ING4 PHD finger; test: Biotinylated histone peptide pull-down, Western analysis; type: binding; settings: individual substitutions, GST-fusion proteins
# H3K4me3 = test: Global H3K4me3 levels, Western analysis of cell lysates; type: cell-based; settings: demethylase transfection, ± ING4 overexpression
# Procedure, shortened: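 Cells transfected with Rbp2 or Plu-1 demethylase, with or without ING4 overexpression. Whole-cell lysates probed by Western blot for H3K4me3. Four independent experiments, error bars S.E.M.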
# HT1080 cells = test: TUNEL assay of ING4-dependent apoptosis; type: cell-based; settings: HT1080, 400 ng/ml doxorubicin 20 hours, 48 hours after transfection
# Procedure, shortened: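 HT1080 cells transfected with the plasmids, then given 400 ng/ml doxorubicin for 20 h, assayed 48 h after transfection. Cells fixed in methanol at −20C for 20 min, TUNEL-stained (TMR red) and mounted with DAPI. TUNEL-positive cells counted from images; s.e.m. from 3 independent fields.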
# [2] = tested on: purified polynucleosomes (H3K4me3); test: Polynucleosome binding, Western analysis; settings: recombinant proteins
# Procedure, shortened: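 Recombinant ING4 PHD finger proteins, wild type or carrying substitutions in the H3K4me3-binding surface, incubated with purified polynucleosomes. Bound material detected by Western blot with antibodies to the four core histones, H3K4me3 and H3K9me3.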
# [3] = tested on: gene promoters in HT1080 cells; test: ChIP-chip on whole genome promoter tiling arrays; type: cell-based; settings: doxorubicin treatment; 292 doxorubicin-induced target promoters
# [4] = tested on: Egln1, Ext1 and Smc4 mRNA; test: mRNA expression Realtime-PCR; type: cell-based; settings: HT1080; relative to untreated wild-type cells
# Procedure, shortened: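 HT1080 cells stably carrying vector, Flag-ING4 or Flag-ING4D213A, with doxorubicin-induced DNA damage. Transcripts measured by real-time PCR with TaqMan gene expression assays. Values are relative change versus untreated wild-type cells; error bars s.e.m.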
# T47D cells = test: Soft agar assay, anchorage-independent growth; type: cell-based; settings: colonies scored after 21 days, vs control vector
# Procedure, shortened: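 T47D cells stably carrying pMSCV-ING4, pMSCV-ING4D213A or empty pMSCV; 55,000 cells plated in […] soft agar growth medium over a 1% agar base layer. Medium refreshed every three days; colonies counted at day 21. Four independent experiments, S.E.M.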
# [5] = tested on: H3K4me3 at Smc4, Egln1, Ext1 promoters; test: ChIP Realtime-PCR, H3K4me3 levels at target promoters; type: cell-based; settings: doxorubicin treatment, all samples
compound,measurement,setting,value
"W221A: ING4PHD with substitution W221A (EPTYCLCHQVSYGEMIGCDNPDCSIEAFHFACVGLTTKPRGKWFCPR; cysteine pairing not given here; also: GST fusion, end not given here)",binding of ING4PHD mutants to H3K4me peptides in pull-down,[1],abrogated binding of the ING4PHD to the H3K4me peptides
RBP2: H3K4me3-demethylase,total H3K4me3 levels,H3K4me3,decreased total H3K4me3 levels
same,ING4-dependent apoptosis,HT1080 cells,abrogated ING4-dependent apoptosis
"ING4PHD: recombinant ING4 PHD finger, aa 195–241 (EPTYCLCHQVSYGEMIGCDNPDCSIEWFHFACVGLTTKPRGKWFCPR; cysteine pairing not given here; also: GST fusion, end not given here)",interaction with H3K4me3 in nucleosomes,[2],occurs in the context of nucleosomes
ING4D213A: ING4 with a point mutation that abrogates H3K4me3 binding,average occupancy on DNA damage-dependent promoters,[3],largely absent compared to the wild-type protein
same,baseline smc4 expression,[4],inhibits baseline expression
same,growth in soft agar,T47D cells,failed to inhibit soft agar growth
"Y198A: ING4PHD with substitution Y198A (EPTACLCHQVSYGEMIGCDNPDCSIEWFHFACVGLTTKPRGKWFCPR; cysteine pairing not given here; also: GST fusion, end not given here)",binding of ING4PHD mutants to H3K4me peptides in pull-down,[1],abrogated binding of the ING4PHD to the H3K4me peptides
"D213A: ING4PHD with substitution D213A (EPTYCLCHQVSYGEMIGCANPDCSIEWFHFACVGLTTKPRGKWFCPR; cysteine pairing not given here; also: GST fusion, end not given here)",binding of ING4PHD mutants to H3K4me peptides in pull-down,[1],abrogated binding of the ING4PHD to the H3K4me peptides
COc1cccc2c1C(=O)c1c(O)c3c(c(O)c1C2=O)C[C@@](O)(C(=O)CO)C[C@@H]3O[C@H]1C[C@H](N)[C@H](O)[C@H](C)O1 [doxorubicin],"H3K4me3 levels at Smc4, Egln1 and Ext1 promoters",[5],modestly induced
PLU-1: H3K4me3-demethylase,total H3K4me3 levels,H3K4me3,decreased total H3K4me3 levels
same,ING4-dependent apoptosis,HT1080 cells,abrogated ING4-dependent apoptosis
